{
  "source": "ChEMBL document CHEMBL5705905",
  "about": "“Pharmacological targeting of kinases MST1 and MST2 augments tissue repair and regeneration” (Sci Transl Med, 2016)",
  "key": {"[1]": {"target": "Serine/threonine-protein kinase MARK2 (Homo sapiens) (UniProt Q7KZI7)", "test": "Inhibition of MARK2 (unknown origin) assessed as remaining activity at 1 uM by Kinome scan method relative to control"}, "[2]": {"target": "Tyrosine-protein kinase FRK (Homo sapiens) (UniProt P42685)", "sequence (P42685 whole entry)": "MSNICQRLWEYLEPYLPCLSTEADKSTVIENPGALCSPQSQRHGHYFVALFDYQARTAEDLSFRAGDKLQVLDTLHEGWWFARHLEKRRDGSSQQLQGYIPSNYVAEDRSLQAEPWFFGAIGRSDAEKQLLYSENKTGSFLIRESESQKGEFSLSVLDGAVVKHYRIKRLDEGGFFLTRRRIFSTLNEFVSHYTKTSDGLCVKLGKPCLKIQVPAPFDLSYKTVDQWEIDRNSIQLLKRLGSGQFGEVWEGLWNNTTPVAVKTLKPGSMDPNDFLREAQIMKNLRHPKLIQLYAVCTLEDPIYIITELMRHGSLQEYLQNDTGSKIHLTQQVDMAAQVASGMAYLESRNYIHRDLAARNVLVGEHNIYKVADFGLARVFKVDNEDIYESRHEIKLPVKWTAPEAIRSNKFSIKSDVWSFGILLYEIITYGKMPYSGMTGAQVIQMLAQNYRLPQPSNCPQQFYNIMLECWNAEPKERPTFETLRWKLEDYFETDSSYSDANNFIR", "test": "Inhibition of FRK (unknown origin) assessed as remaining activity at 1 uM by Kinome scan method relative to control"}, "[3]": {"target": "cAMP-dependent protein kinase catalytic subunit beta (Homo sapiens) (UniProt P22694)", "test": "Inhibition of PKAC-beta (unknown origin) assessed as remaining activity at 1 uM by Kinome scan method relative to control"}, "[4]": {"target": "Hormonally up-regulated neu tumor-associated kinase (Homo sapiens) (UniProt P57058)", "test": "Inhibition of HUNK (unknown origin) assessed as remaining activity at 1 uM by Kinome scan method relative to control"}, "[5]": {"target": "MAP kinase-interacting serine/threonine-protein kinase 2 (Homo sapiens) (UniProt Q9HBH9)", "test": "Inhibition of MKNK2 (unknown origin) assessed as remaining activity at 1 uM by Kinome scan method relative to control"}, "Mus musculus [6]": {"test_system": "Mus musculus", "test": "Protection against APAP induced liver injury in mouse assessed as decrease in mortality rate at 1 mg/kg, ip administered at 2.5 hrs", "type": "functional, organism-based"}, "[7]": {"target": "Tyrosine-protein kinase ABL1 (Homo sapiens, UniProt P00519, M351T)", "test": "Inhibition of phosphorylated ABL1 M351T mutant (unknown origin) in presence of ATP by enzymatic assay"}, "[8]": {"target": "Serine/threonine-protein kinase TAO1 (Homo sapiens, UniProt Q7L7X3)", "sequence (Q7L7X3 whole entry)": "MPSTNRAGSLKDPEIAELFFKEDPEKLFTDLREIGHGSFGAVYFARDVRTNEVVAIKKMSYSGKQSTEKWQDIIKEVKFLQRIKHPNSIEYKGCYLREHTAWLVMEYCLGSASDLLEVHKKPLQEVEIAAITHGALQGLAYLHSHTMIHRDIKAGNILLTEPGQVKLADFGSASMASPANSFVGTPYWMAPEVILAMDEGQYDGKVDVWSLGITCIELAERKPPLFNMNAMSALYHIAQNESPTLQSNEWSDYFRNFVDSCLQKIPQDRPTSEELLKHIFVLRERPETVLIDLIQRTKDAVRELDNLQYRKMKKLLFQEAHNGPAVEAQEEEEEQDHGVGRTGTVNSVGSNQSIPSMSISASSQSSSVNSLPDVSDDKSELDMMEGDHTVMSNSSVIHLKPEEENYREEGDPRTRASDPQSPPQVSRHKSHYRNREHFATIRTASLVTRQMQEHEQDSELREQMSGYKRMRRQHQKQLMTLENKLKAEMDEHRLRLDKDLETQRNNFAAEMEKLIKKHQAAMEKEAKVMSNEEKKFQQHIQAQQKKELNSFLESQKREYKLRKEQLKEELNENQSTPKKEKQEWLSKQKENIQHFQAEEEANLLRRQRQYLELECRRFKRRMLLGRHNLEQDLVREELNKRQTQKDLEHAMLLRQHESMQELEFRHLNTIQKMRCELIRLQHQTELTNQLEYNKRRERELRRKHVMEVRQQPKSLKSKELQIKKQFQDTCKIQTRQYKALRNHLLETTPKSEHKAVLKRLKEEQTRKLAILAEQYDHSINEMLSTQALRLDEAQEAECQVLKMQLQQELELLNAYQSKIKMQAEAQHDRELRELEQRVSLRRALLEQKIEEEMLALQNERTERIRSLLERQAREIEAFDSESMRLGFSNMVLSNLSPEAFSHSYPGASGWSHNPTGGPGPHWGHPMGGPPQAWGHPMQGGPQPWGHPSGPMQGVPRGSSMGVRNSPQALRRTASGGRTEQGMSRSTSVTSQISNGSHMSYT", "test": "Binding affinity to TAOK1 (unknown origin) assessed as dissociation constant"}, "[9]": {"target": "Serine/threonine-protein kinase 3 (Homo sapiens, UniProt Q13188, D109A/Y101F)", "sequence (Q13188 whole entry Y101F/D109A)": "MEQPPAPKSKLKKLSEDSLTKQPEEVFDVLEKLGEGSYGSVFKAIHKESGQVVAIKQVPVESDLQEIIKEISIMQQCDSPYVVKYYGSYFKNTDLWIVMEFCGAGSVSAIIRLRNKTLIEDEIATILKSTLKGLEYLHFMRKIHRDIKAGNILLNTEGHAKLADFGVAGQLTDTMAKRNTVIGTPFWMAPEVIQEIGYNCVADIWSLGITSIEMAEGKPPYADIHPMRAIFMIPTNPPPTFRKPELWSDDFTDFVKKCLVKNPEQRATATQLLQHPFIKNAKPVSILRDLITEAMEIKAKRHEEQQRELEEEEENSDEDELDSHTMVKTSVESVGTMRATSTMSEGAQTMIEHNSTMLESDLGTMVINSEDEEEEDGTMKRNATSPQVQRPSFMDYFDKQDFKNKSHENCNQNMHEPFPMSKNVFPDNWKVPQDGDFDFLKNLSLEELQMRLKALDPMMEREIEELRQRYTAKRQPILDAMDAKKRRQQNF"}, "[10]": {"target": "Glycogen synthase kinase-3 beta (Homo sapiens) (UniProt P49841)", "sequence (P49841 whole entry, looked up)": "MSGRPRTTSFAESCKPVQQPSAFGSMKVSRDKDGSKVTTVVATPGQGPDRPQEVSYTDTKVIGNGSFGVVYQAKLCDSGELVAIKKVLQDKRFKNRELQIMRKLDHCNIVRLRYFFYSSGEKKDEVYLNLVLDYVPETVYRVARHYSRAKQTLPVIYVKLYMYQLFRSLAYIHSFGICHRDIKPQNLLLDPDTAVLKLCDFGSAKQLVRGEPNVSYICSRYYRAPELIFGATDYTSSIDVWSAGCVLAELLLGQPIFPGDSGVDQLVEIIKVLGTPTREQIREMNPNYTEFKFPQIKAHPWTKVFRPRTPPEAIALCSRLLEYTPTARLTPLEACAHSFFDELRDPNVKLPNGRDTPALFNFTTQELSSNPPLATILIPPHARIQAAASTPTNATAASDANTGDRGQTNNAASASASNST", "test": "Inhibition of GSK3beta (unknown origin) assessed as remaining activity at 1 uM by Kinome scan method relative to control"}, "[11]": {"target": "Tyrosine-protein kinase HCK (Homo sapiens) (UniProt P08631)", "test": "Inhibition of HCK (unknown origin) assessed as remaining activity at 1 uM by Kinome scan method relative to control"}, "[12]": {"target": "Serine/threonine-protein kinase PLK1 (Homo sapiens) (UniProt P53350)", "sequence (P53350 whole entry)": "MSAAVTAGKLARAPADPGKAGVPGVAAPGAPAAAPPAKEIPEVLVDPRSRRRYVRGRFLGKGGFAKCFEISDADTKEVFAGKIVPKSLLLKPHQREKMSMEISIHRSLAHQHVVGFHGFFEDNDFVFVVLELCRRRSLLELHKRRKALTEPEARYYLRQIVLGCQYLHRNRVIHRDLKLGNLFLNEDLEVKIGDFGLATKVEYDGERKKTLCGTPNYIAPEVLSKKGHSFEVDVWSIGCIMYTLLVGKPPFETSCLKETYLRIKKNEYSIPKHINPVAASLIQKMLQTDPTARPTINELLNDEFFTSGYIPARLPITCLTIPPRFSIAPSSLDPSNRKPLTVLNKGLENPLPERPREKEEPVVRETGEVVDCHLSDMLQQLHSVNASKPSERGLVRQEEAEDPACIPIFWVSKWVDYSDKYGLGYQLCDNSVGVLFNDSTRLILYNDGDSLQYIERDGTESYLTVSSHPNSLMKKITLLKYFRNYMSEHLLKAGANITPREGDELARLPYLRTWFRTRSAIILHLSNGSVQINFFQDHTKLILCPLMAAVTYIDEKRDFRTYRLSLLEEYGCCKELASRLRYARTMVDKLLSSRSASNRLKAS", "test": "Inhibition of PLK1 (unknown origin) assessed as remaining activity at 1 uM by Kinome scan method relative to control"}, "[13]": {"target": "T1, Serine/threonine-protein kinase 4 (Homo sapiens, UniProt Q13043)", "T1 sequence (Q13043 whole entry)": "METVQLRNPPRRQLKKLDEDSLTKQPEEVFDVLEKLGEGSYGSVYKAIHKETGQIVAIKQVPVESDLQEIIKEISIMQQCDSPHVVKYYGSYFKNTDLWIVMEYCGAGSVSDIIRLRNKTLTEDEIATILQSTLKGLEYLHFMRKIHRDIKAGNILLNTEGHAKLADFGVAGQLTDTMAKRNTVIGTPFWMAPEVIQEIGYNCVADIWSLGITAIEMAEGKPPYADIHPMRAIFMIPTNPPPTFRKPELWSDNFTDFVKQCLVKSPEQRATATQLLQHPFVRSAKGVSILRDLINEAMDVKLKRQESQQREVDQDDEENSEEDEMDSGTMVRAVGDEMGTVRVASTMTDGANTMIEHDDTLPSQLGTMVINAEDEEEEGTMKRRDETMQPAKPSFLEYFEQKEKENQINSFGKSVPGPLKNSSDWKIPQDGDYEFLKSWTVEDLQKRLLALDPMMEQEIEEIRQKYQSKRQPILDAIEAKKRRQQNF", "test": "Binding affinity to MST1 (unknown origin) assessed as dissociation constant"}, "[14]": {"target": "Atypical kinase COQ8B, mitochondrial (Homo sapiens) (UniProt Q96D53)", "sequence (Q96D53 whole entry)": "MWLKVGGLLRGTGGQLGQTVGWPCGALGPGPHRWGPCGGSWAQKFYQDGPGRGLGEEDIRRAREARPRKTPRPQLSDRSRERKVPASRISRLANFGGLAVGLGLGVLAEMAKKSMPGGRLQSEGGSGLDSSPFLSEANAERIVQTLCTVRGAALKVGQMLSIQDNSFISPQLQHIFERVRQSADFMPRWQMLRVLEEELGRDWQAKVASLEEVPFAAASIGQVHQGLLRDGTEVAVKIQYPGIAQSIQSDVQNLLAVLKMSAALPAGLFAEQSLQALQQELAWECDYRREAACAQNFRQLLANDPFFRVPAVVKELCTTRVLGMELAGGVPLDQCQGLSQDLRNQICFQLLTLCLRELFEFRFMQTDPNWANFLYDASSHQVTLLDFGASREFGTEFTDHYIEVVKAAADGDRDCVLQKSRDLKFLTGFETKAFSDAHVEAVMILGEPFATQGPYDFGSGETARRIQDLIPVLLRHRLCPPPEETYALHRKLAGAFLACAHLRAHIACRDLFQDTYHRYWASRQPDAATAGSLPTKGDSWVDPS", "test": "Inhibition of ADCK4 (unknown origin) assessed as remaining activity at 1 uM by Kinome scan method relative to control", "in_short": "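Active-site-dependent competition-binding (KINOMEscan) panel of 468 kinases, test compound at 1 μM (from a 10 mM DMSO stock). Read-out is ctrl% = (test signal − positive control signal)/(negative control signal − positive control signal) × 100. DMSO is the negative control (100%) and a control compound is the positive control (0%). Lower ctrl% means tighter binding.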"}, "[15]": {"target": "Ephrin type-A receptor 7 (Homo sapiens) (UniProt Q15375)", "test": "Inhibition of EPHA7 (unknown origin) assessed as remaining activity at 1 uM by Kinome scan method relative to control"}, "[16]": {"target": "Serine/threonine-protein kinase ULK2 (Homo sapiens) (UniProt Q8IYT8)", "test": "Inhibition of ULK2 (unknown origin) assessed as remaining activity at 1 uM by Kinome scan method relative to control"}, "[17]": {"target": "Tyrosine-protein kinase ABL1 (Homo sapiens, UniProt P00519, Q252H)", "test": "Inhibition of phosphorylated ABL1 Q252H mutant (unknown origin) in presence of ATP by enzymatic assay"}, "[18]": {"test_system": "Tyrosine-protein kinase ABL1 (Homo sapiens), P00519 [E255K]", "test": "Inhibition of phosphorylated ABL1 E255K mutant (unknown origin) assessed as remaining activity at 1 uM by Kinome scan method relative to control"}, "[19]": {"target": "Phosphatidylinositol 4,5-bisphosphate 3-kinase catalytic subunit gamma isoform (Homo sapiens, UniProt P48736)", "sequence (P48736 whole entry, canonical isoform)": "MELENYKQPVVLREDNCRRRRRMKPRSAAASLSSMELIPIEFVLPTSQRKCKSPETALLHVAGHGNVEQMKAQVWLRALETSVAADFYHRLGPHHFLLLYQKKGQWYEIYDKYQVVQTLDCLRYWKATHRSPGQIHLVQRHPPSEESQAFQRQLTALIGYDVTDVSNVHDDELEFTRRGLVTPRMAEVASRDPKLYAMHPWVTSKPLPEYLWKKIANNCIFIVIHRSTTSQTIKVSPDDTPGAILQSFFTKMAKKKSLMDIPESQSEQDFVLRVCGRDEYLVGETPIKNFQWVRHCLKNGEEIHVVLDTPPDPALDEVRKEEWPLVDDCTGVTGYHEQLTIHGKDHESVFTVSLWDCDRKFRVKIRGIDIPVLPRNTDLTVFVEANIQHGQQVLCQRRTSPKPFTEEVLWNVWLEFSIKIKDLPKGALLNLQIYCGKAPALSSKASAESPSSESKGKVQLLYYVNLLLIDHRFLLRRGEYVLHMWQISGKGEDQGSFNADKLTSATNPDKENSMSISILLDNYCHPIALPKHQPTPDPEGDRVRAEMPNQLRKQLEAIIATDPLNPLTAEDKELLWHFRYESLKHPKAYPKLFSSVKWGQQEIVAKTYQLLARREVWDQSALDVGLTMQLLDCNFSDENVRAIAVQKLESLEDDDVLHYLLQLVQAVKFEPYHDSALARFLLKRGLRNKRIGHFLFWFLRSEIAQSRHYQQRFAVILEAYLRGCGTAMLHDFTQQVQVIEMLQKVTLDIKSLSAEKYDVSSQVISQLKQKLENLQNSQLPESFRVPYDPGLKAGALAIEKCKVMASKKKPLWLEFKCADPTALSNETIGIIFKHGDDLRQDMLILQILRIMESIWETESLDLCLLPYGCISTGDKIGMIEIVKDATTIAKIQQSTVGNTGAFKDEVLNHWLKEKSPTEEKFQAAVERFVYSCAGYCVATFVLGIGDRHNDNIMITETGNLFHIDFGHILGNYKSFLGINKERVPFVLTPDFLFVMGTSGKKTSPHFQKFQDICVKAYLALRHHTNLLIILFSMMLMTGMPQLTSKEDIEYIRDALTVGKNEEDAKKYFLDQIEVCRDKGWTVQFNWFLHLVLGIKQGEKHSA", "test": "Binding affinity to PIK3CG (unknown origin) assessed as dissociation constant"}, "Mus musculus [20]": {"test_system": "Mus musculus", "test": "Protection against CCl4-induced mouse assessed as low level in collagen deposition at 1 mg/kg, ip administration daily for 10 days by Sirius Red staining", "type": "functional, organism-based", "details": "Liver, time 10.0 day"}, "[21]": {"target": "Serine/threonine-protein kinase pim-2 (Homo sapiens) (UniProt Q9P1W9)", "sequence (Q9P1W9 whole entry, looked up)": "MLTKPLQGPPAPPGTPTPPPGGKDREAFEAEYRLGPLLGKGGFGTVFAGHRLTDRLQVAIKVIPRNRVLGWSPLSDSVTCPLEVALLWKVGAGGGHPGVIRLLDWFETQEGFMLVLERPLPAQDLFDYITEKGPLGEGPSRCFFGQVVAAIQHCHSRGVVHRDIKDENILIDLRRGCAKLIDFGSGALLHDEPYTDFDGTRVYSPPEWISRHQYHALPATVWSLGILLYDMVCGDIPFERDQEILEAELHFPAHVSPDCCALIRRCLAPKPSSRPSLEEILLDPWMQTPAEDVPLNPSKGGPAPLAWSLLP", "test": "Inhibition of PIM2 (unknown origin) assessed as remaining activity at 1 uM by Kinome scan method relative to control"}, "[22]": {"target": "T2, Serine/threonine-protein kinase 3 (Homo sapiens, UniProt Q13188)", "T2 sequence (Q13188 whole entry)": "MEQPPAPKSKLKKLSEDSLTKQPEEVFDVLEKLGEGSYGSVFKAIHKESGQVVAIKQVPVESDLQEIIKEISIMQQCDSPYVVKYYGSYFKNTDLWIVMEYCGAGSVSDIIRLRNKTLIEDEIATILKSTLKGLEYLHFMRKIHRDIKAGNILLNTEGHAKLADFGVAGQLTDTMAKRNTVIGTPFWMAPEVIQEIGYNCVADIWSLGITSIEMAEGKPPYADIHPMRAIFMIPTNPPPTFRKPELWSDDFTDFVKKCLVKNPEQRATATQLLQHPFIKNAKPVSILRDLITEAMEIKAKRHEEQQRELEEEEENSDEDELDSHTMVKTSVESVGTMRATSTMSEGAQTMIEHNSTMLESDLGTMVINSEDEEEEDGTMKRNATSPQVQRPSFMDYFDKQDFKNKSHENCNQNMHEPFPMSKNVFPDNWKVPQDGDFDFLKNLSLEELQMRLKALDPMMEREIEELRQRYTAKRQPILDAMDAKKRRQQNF"}, "[23]": {"target": "Ephrin type-B receptor 4 (Homo sapiens) (UniProt P54760)", "test": "Inhibition of EPHB4 (unknown origin) assessed as remaining activity at 1 uM by Kinome scan method relative to control"}},
  "note": "Active and inactive are the calls of the source. The calls are words filed in the database; no cut-off is given here.",
  "data": [
    {"molecule": "CN1C(=O)c2sccc2N(C)c2nc(Nc3ccc(S(N)(=O)=O)cc3)ncc21", "values": [
      {"measurement": "Activity", "setting": "[1]", "result": 93, "unit": "%"},
      {"measurement": "Activity", "setting": "[2]", "result": 100, "unit": "%"},
      {"measurement": "Activity", "setting": "[3]", "result": 80, "unit": "%"},
      {"measurement": "Activity", "setting": "[4]", "result": 84, "unit": "%"},
      {"measurement": "Activity", "setting": "[5]", "result": 59, "unit": "%"},
      {"measurement": "Activity", "setting": "Mus musculus [6]", "result": "Active"},
      {"measurement": "IC50", "setting": "[7]", "result": 17.6, "unit": "nM"},
      {"measurement": "Kd", "setting": "[8]", "result": 180, "unit": "nM"},
      {"measurement": "IC50", "setting": "[9]", "result": 1680, "unit": "nM"},
      {"measurement": "Activity", "setting": "[10]", "result": 100, "unit": "%"},
      {"measurement": "Activity", "setting": "[11]", "result": 100, "unit": "%"},
      {"measurement": "Activity", "setting": "[12]", "result": 70, "unit": "%"},
      {"measurement": "Kd", "setting": "[13]", "result": 17, "unit": "nM"},
      {"measurement": "Activity", "setting": "[14]", "result": 79, "unit": "%"},
      {"measurement": "Activity", "setting": "[15]", "result": 98, "unit": "%"},
      {"measurement": "Activity", "setting": "[16]", "result": 4.8, "unit": "%"},
      {"measurement": "IC50", "setting": "[17]", "result": 11.6, "unit": "nM"},
      {"measurement": "Activity", "setting": "[18]", "result": 11, "unit": "%"},
      {"measurement": "Kd", "setting": "[19]", "result": 4.8, "unit": "nM"},
      {"measurement": "Activity", "setting": "Mus musculus [20]", "result": "Active"},
      {"measurement": "Activity", "setting": "[21]", "result": 100, "unit": "%"},
      {"measurement": "IC50", "setting": "[22]", "result": 38.8, "unit": "nM"},
      {"measurement": "Activity", "setting": "[23]", "result": 61, "unit": "%"}
    ]}
  ]
}
